Experimental data published in ChEMBL document CHEMBL2331365, “Discovery of novel 2-hydroxydiarylamide derivatives as TMPRSS4 inhibitors” (Bioorg Med Chem Lett, 2013).
Where a name gives a salt, the structure may show the parent alone.

System: not listed separately
Experiment: Cytotoxicity against human SW480 cells overexpressing TMPRSS4 assessed as cell viability at 0.1 uM after 2 days by CCK-8 assay
Type: cell-based
Conditions: read-out: Activity
In short: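 Seeded at 10,000 cells/well, exposed to 0.1 µM compound or none at 37 °C for 2 days; CCK-8 reagent added and absorbance read at 450 nm. Higher value taken as lower cytotoxicity.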

Going from `O=C(Nc1cc(C(F)(F)F)cc(C(F)(F)F)c1)c1cc([N+](=O)[O-])ccc1O` to `O=C(Nc1cc(C(F)(F)F)cc(C(F)(F)F)c1)c1cc(Cl)ccc1O` [IMD-0354], the viability at 48 h, 0.1 µM falls from 96% to 90%.

First: O=C(Nc1cc(Br)cc(C(F)(F)F)c1)c1cc(Cl)ccc1O
Second: O=C(Nc1cc(C(F)(F)F)c(Br)c(C(F)(F)F)c1)c1cc(Cl)ccc1O
The viability at 48 h, 0.1 µM of the first is higher: 93% for the first, 89% for the second.

For `Cc1c(C(F)(F)F)cc(NC(=O)c2cc(Cl)ccc2O)cc1C(F)(F)F`, the viability at 48 h, 0.1 µM was 90%.

Target: T1, Transmembrane protease serine 4 (Homo sapiens, UniProt Q9NRS4)
Experiment: Inhibition of N-terminal His6-tagged recombinant TMPRSS4 (unknown origin) fused with enterokinase cleavage sequence DYKDDDGDYKDDDDK expressed in Escherichia coli BL21 (DE3) using Z-Phe-Arg-7-amido-4-methylcoumarin hydrochloride as substrate by fluorometric analysis
Conditions: not given

T1 sequence (Q9NRS4 whole entry, the tested form may be a part): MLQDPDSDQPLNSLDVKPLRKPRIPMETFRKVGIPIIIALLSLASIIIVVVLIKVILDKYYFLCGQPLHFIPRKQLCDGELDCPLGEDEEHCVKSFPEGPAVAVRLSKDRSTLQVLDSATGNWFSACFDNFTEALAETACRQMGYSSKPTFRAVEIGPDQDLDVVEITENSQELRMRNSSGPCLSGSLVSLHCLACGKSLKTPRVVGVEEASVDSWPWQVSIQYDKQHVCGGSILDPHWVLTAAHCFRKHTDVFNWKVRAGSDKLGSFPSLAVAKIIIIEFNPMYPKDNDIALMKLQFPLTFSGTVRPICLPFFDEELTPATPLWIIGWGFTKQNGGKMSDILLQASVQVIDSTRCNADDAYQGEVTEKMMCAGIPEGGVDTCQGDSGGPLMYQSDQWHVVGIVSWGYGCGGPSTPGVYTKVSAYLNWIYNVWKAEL

First: O=C(Nc1cnc2ccccc2c1)c1cc(Cl)ccc1O
Second: O=C(Nc1ccccc1)c1cc(Cl)ccc1O
The IC50 of the first is 1.7-fold higher: 85 µM for the first, 50 µM for the second.

First: Cc1cc(C)cc(NC(=O)c2cc(Cl)ccc2O)c1
Second: O=C(Nc1cc(Cl)cc(Cl)c1)c1cc(Cl)ccc1O
The IC50 of the first is 2.1-fold higher: 39 µM for the first, 19 µM for the second. The second is the more potent here.

First: O=C(Nc1ccc(C(F)(F)F)cn1)c1cc(Cl)ccc1O
Second: O=C(Nc1cc(C(F)(F)F)ccc1F)c1cc(Cl)ccc1O
The IC50 of the first is higher: over 100 µM for the first, 28 µM for the second.

`COc1ccc(O)c(C(=O)Nc2cc(C(F)(F)F)cc(C(F)(F)F)c2)c1` and `Cc1ccc(O)c(C(=O)Nc2cc(C(F)(F)F)cc(C(F)(F)F)c2)c1` are within 1.5-fold of each other in IC50: 29 µM for the first, 28 µM for the second.

First: O=C(Nc1cc(C(F)(F)F)cc(C(F)(F)F)c1)c1cc(Cl)cnc1O
Second: O=C(Nc1cc(C(F)(F)F)cc(C(F)(F)F)c1)c1cc(Cl)ccc1O [IMD-0354]
The IC50 of the first is higher: over 100 µM for the first, 11 µM for the second.

`O=C(Nc1ccc(Br)c(C(F)(F)F)c1)c1cc(Cl)ccc1O` and `O=C(Nc1ccc(Cl)c(C(F)(F)F)c1)c1cc(Cl)ccc1O` are within 1.5-fold of each other in IC50: 30 µM for the first, 35 µM for the second.

Compared with `O=C(Nc1cc(C(F)(F)F)cc(C(F)(F)F)c1)c1cc(F)ccc1O`, `O=C(Nc1cc(C(F)(F)F)cc(C(F)(F)F)c1)c1cc(Br)ccc1O` is 2.2-fold lower in IC50: 29 µM for the first, 13 µM for the second.

Going from `NCCc1ccc(S(=O)(=O)F)cc1` [4-AMINOETHYLBENZENESULFONYL FLUORIDE HYDROCHLORIDE] to `O=C(Nc1cccc(C(F)(F)F)c1)c1cc(Cl)ccc1O`, the IC50 falls from 39 µM to 13 µM (3-fold). The second is the more potent here.

First: O=C(Nc1cc(C(F)(F)F)ccc1C(F)(F)F)c1cc(Cl)ccc1O
Second: O=C(Nc1ccc(C(F)(F)F)c(C(F)(F)F)c1)c1cc(Cl)ccc1O
The IC50 of the first is 1.5-fold higher: 20 µM for the first, 13 µM for the second. The second is the more potent here.

`O=C(Nc1ccc(Cl)nc1)c1cc(Cl)ccc1O` and `O=C(Nc1ccnc(Cl)c1)c1cc(Cl)ccc1O` cannot be ordered by IC50: over 100 µM for the first, over 100 µM for the second.

First: NC(=O)c1ccc(O)c(C(=O)Nc2cc(C(F)(F)F)cc(C(F)(F)F)c2)c1
Second: O=C(Nc1cc(C(F)(F)F)cc(C(F)(F)F)c1)c1cc([N+](=O)[O-])ccc1O
The IC50 of the first is higher: over 100 µM for the first, 12 µM for the second. The second is the more potent here.

Compared with `O=C(Nc1cc(Cl)c(Cl)c(Cl)c1)c1cc(Cl)ccc1O`, `O=C(Nc1cc(Br)cc(C(F)(F)F)c1)c1cc(Cl)ccc1O` is lower in IC50: over 100 µM for the first, 12 µM for the second. The second is the more potent here.

First: N#Cc1ccc(O)c(C(=O)Nc2cc(C(F)(F)F)cc(C(F)(F)F)c2)c1
Second: O=C(Nc1cc(C(F)(F)F)cc(C(F)(F)F)c1)c1ccc(Cl)cc1O
The IC50 of the first is 1.6-fold higher: 19 µM for the first, 12 µM for the second. The second is the more potent here.

`N#Cc1ccc(NC(=O)c2cc(Cl)ccc2O)cc1` and `N#Cc1ccc(NC(=O)c2cc(Cl)ccc2O)nc1` are within 1.5-fold of each other in IC50: 76 µM for the first, 80 µM for the second.

First: O=C(Nc1cc(C(F)(F)F)c(Br)c(C(F)(F)F)c1)c1cc(Cl)ccc1O
Second: Cc1c(C(F)(F)F)cc(NC(=O)c2cc(Cl)ccc2O)cc1C(F)(F)F
The IC50 of the first is 1.7-fold lower: 6 µM for the first, 10 µM for the second. The first is the more potent here.

First: O=C(Nc1ncccn1)c1cc(Cl)ccc1O
Second: COc1cc(NC(=O)c2cc(Cl)ccc2O)cc(C(F)(F)F)c1
The IC50 of the first is higher: over 100 µM for the first, 16 µM for the second. The second is the more potent here.

`O=C(Nc1cc(C(F)(F)F)cc(C(F)(F)F)c1)c1cc(Cl)ccc1OCc1ccccc1` and `O=C(Nc1cc(C(F)(F)F)cc(C(F)(F)F)c1)c1ccc2ccccc2c1O` cannot be ordered by IC50: over 100 µM for the first, over 100 µM for the second.

First: O=C(NCc1cc(C(F)(F)F)cc(C(F)(F)F)c1)c1cc(Cl)ccc1O
Second: O=C(Nc1cc(C(F)(F)F)cc(C(F)(F)F)c1)c1cccc(Cl)c1O
The IC50 of the first is 1.5-fold higher: 18 µM for the first, 12 µM for the second. The second is the more potent here.

`CC(=O)Oc1ccc(Cl)cc1C(=O)Nc1cc(C(F)(F)F)cc(C(F)(F)F)c1` and `O=C(Nc1cc(C(F)(F)F)cc(C(F)(F)F)c1)c1ccccc1O` cannot be ordered by IC50: over 100 µM for the first, over 100 µM for the second.

First: O=C(Nc1cc(C(F)(F)F)cc(C(F)(F)F)c1)c1c[nH]c2ccccc2c1=O
Second: COc1c(C(F)(F)F)cc(NC(=O)c2cc(Cl)ccc2O)cc1C(F)(F)F
The IC50 of the first is higher: over 100 µM for the first, 12 µM for the second. The second is the more potent here.

Target: T1, Transmembrane protease serine 4
Experiment: Inhibition of TMPRSS4 in human SW480 cells assessed as inhibition of cell invasion at 0.1 uM relative to control
Type: cell-based
Conditions: not given
In short: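 SW480 cells overexpressing TMPRSS4 (clone T19) left to invade reconstituted basement membrane (Matrigel) with 0.1 µM compound present. Invasion expressed as percent inhibition relative to DMSO negative control.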

Going from `O=C(Nc1cc(C(F)(F)F)cc(C(F)(F)F)c1)c1cc([N+](=O)[O-])ccc1O` to `O=C(Nc1cc(C(F)(F)F)cc(C(F)(F)F)c1)c1cc(Cl)ccc1O` [IMD-0354], the inhibition rises from 26% to 45%.

First: O=C(Nc1cc(Br)cc(C(F)(F)F)c1)c1cc(Cl)ccc1O
Second: O=C(Nc1cc(C(F)(F)F)c(Br)c(C(F)(F)F)c1)c1cc(Cl)ccc1O
The inhibition of the first is lower: 43% for the first, 53% for the second.

`Cc1c(C(F)(F)F)cc(NC(=O)c2cc(Cl)ccc2O)cc1C(F)(F)F` gave an inhibition of 43%.
